Beta cell apopt: blocks beta cell apoptosis | INS-1E cytokine-induced death, ATP luminescence, 48 h; percent of positive-control rescue, neutral wells zero | protection from apoptosis, % (test concentration not listed) | actives 0.8% (n = 300,000) | AID 435005;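 active = Every replicate reaches about 75%, or at least half do and their mean reaches it too, limit read from the data; inconclusive = At least half of replicates reach the limit but their mean does not; inactive = Under half of replicates reach the limit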;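 also: 0% = cytokine-treated negative control wells and 100% = positive control rescue; higher means more ATP so stronger rescue from cytokine killing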
CSC inhib: blocks cancer stem cells. cancer stem cell-like cells viability, luminescence. actives 1.1% (n = 300,000). inhibition, % at 7.5 µM. AID 2717; in the data active = inhibition above about 75%; inconclusive = no clear call, values can overlap the other calls; tested in HMLE shEcad cells
CHOP inh: blocks CHOP induction under ER stress | CHO-K1 CHOP-promoter luciferase, tunicamycin-induced, 15-18 h | inhibition, % at 10 µM | actives 3.8% (n = 220,000) | AID 2732;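 active = compounds that reduced the stress-induced luciferase reporter signal by more than about 70% of percent inhibition, limit read from the data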;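 also: 0% = tunicamycin plus vehicle and 100% = wells without tunicamycin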
GRIN3A LBD mod: modulators (binders) of human NR3A ligand-binding domain; NR3A LBD differential scanning fluorimetry, Tm shift; 0% = protein alone, 100% = glycine-bound protein; Tm shift relative to glycine control, % at 25 µM; actives 2.5% (n = 340,000); AID 1259313;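 active = melting temperature shift of at least 10% of the positive control shift, at one fixed dose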
PREPL inh: human PREPL enzyme inhibition. Q4J6C6. recombinant PREPL, fluorescence polarization activity-based probe. inhibition, % at 5.96 µM. actives 0.68% (n = 320,000). AID 2751; in the data active = inhibition above about 43%;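 also: 0% = enzyme with DMSO and 100% = wells lacking enzyme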
T cruzi repl: T. cruzi replication inhibition; actives 1.4% (n = 300,000); inhibition, % (no concentration beside the values); AID 1885; T. cruzi beta-gal in NIH3T3, luminescence, 90 h;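 active = mean inhibition across valid replicates above about 55%, limit read from the data; inconclusive = mean below that limit but half or more replicates reach it; inactive = mean below it, under half of replicates reach it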;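 also: signal also drops with host cell toxicity which is not excluded here; 0% = plate median of DMSO wells and 100% = zero luminescence signal; higher percent means less beta-gal luminescence so fewer parasites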
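Assay system: NIH/3T3 fibroblasts plus reporter T. cruzi. Amount: NIH/3T3 cells, 5,000 per well. Buffer or medium: DMEM, 2% fetal bovine serum. Doses: compound pinned at 50 nL/well, DMSO. Schedule: ≥90 h infection period, 3 h prior cell attachment. Signal: luminescent β-galactosidase signal after 60 min lysis. Read-out: parasite load inhibition, %.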
* hit, by the source's call; ? = inconclusive; . = not tested or not shown. Rows were chosen to be rich in hits. Some 6.7% of all compounds tested hit in one or more screens of this group.

SMILES	Beta cell apopt	CSC inhib	CHOP inh	GRIN3A LBD mod	PREPL inh	T cruzi repl
COc1cc(/C=c2\sc3n(c2=O)C(c2ccccc2)C(c2ccccc2)=NN=3)ccc1O (centres undefined)	14	103*	57	8	40	.
CCOc1ccc(NC(=O)CN(C)S(=O)(=O)c2ccc3c(c2)CCC(=O)N3)cc1	-2	8	9	0	23	-1
COc1ccc(/C=C2/CCc3ccccc3C2=O)cc1CN1CCOCC1	1	5	-67	-2	24	57*
CN(C)CCNc1nc2sc3c(c2c(=O)n1-c1ccc(F)cc1)CCCCC3	3	5	5	-1	28	42
CCN(CC)CCC(c1cc(OC)c(OC)c(OC)c1)c1c(OC)cc(OC)c2ccc(=O)oc12 (centres undefined)	-11	2	20	13*	-7	20
Cc1cccc(-n2ncc3c(N4CCCc5ccccc54)ncnc32)c1	2	76*	29	1	3	-26
CC(C)=CCc1cc([C@@H]2COc3c(ccc4c3C=CC(C)(C)O4)C2)c(O)cc1O	15	-5	.	27*	4	51
CCSc1ccc(NC(=O)c2cccnc2)cc1	104*	-5	-30	7	5	10
COc1ccc(C(=O)COc2ccc(NC(C)=O)cc2)cc1	8	-8	14	13*	6	9
NS(=O)(=O)c1ccc(N2N=C(c3ccccc3)CC2c2ccccc2Cl)cc1 (centres undefined)	.	.	.	-16	.	.
CS(=O)(=O)N(CC(=O)N1CCC(C(N)=O)CC1)c1cc(C(F)(F)F)ccc1Cl	-1	-10	-12	-1	-3	-13
Cc1ccc(C)c(N2N=C(C(=O)Nc3ccc(N4CCOCC4)cc3)CCC2=O)c1	.	.	.	1	.	.
CCc1nnc(NS(=O)(=O)c2ccc(N=Cc3c(C)[nH]n(-c4cccc(Cl)c4)c3=O)cc2)s1	-2	17	9	20*	16	2
N#CCCN(C(=O)COC(=O)CCc1nc2ccccc2c(=O)[nH]1)c1ccc(F)cc1	1	-15	.	-2	-2	.
Oc1ccc(Nc2nc(-c3ccc4ccccc4c3)cs2)cc1	84*	134*	.	.	36	-3
O=C(Nc1nc2ccc(S(=O)(=O)N3CCCC3)cc2s1)c1ccccn1	36	33	8	-4	13	64*
COc1ccc2c(c1)sc1nc(=O)ccn12	.	-1	.	-2	4	-15
Cc1cc(C)c(C)c(S(=O)(=O)N(C)CCc2ccccn2)c1C	1	-8	.	1	18	.
COC(=O)c1c(N2C(=O)[C@H]3[C@@H](C2=O)[C@]2(C(=O)Nc4ccc(C)cc42)N2CCC[C@@H]32)sc(C)c1C	-6	-9	0	.	9	-12
Cc1cc(OCC(=O)OCC(=O)NCc2ccco2)ccc1Cl	-6	-11	.	0	5	-8
CN(C)c1ccc(C(=O)OCC#CCSc2nnc(-c3cccc4ccccc34)o2)cc1	7	.	.	2	8	.
O=C(CN(CCc1ccccc1)Cc1ccccc1)Oc1ccccc1P(=O)(O)O	-8	-15	.	-1	-5	-4
CCOc1ccc(NC(=S)NN2C(C)CCCC2C)cc1 (centres undefined)	1	-6	-1	12*	2	-18
CC(=O)c1cccc(NC(=O)Nc2ccc3c(c2)N(C)C(=O)CS3)c1	0	-4	32	-11	25	-9
Cc1cc(C)c2nc(SC(C)C(=O)NCC(=O)Nc3ccc(F)c(F)c3F)cc(C)c2c1 (centres undefined)	-2	-8	92*	0	7	26
SMILES	Beta cell apopt	CSC inhib	CHOP inh	GRIN3A LBD mod	PREPL inh	T cruzi repl
Nc1ccc(-c2cc(-c3cccc(N)c3)nc(-c3ccccc3)n2)cc1	-9	84*	11	22*	12	41
CN(CCc1ccccc1)C(=O)c1ccc(NC(=O)Cc2ccc(NC(=O)C3CCCN(S(=O)(=O)c4cccc([N+](=O)[O-])c4)C3)cc2)cc1 (centres undefined)	.	.	.	9	.	.
CCn1ccnc1CN(C)Cc1cn(-c2ccc(C)cc2)nc1-c1ccc(F)cc1	-5	-4	75*	0	4	48
Cc1cc(NCc2ccccn2)n2nc(C)c(-c3ccccc3)c2n1	42	5	26	3	3	.
COc1cccc(NC(=O)CSc2nc(C3CC3)nc3ccccc23)c1	-2	-4	.	-1	-6	9
CN(C)C(=O)c1ccc(NC(=O)c2cccc(S(=O)(=O)N3CCN(Cc4ccccc4)CC3)c2)cc1	.	.	.	-1	.	.
CC1CCN(C(=O)CNC(=O)c2ccc(Br)o2)CC1	-5	-24	.	-1	11	.
Cc1cnc(NC(=O)c2nn(C)cc2[N+](=O)[O-])s1	.	.	-13	-1	.	-74
Cc1c(Cl)cccc1Nc1nc(N)nc(CSc2nc3ccccc3s2)n1	1	28	27	11*	-26	17
Cc1ccc(C)c(N(C)S(=O)(=O)c2ccc3c(c2)oc(=O)n3C)c1	.	-11	.	1	-4	1
CC(=O)N1CCN(c2ccc(NCc3cccs3)cc2)CC1	-5	9	-19	0	27	.
Cc1cc2c(c(=O)n1Cc1ccc3c(c1)OCO3)C(c1cccnc1)C(C#N)=C(N)O2 (centres undefined)	-4	-6	27	-4	-4	61*
O=C(COC(=O)c1ccccc1NCCO)NNC(=O)c1cccs1	-4	-7	.	0	11	-7
O=[N+]([O-])c1ccc(Sc2cccc3cccnc23)c2cccnc12	56	3	34	0	6	86*
CCn1nnnc1SCC(=O)NCc1ccc2c(c1)OCO2	-9	.	25	-1	3	0
Cc1ccccc1CN1CCN(C(=O)CC(C)C)CC1	4	-9	.	-1	0	-10
S=c1[nH]nc(Cn2cnc3ccccc32)n1-c1ccccc1	-5	-3	3	-1	-5	-22
C=CCc1cccc2cc(C(=O)Nc3ccc(S(=O)(=O)Nc4nnc(CC)s4)cc3)c(=O)oc12	-4	5	72*	-9	-10	-4
O=[N+]([O-])c1cc(Cl)ccc1N1CCCC1	5	12	17	-1	15	-3
Cc1[nH]c2ccccc2c1/C=N/Nc1ccccc1[N+](=O)[O-]	17	77*	43	4	51*	62*
CCOC(=O)c1c(NC(=O)Cn2cnc([N+](=O)[O-])n2)sc(C)c1C	-8	-6	15	-8	2	72*
O=C(CN1C(=O)NC2(CCc3ccccc32)C1=O)NCc1cccc(C(F)(F)F)c1 (centres undefined)	1	13	.	11*	13	.
COc1ccc(C)cc1S(=O)(=O)N1CCC2(CC1)OCCN2S(=O)(=O)c1cccs1	.	-21	.	16*	17	14
CCN1CCN(c2nc3ccccc3nc2C(C#N)C(=O)OC2CCCCC2)CC1 (centres undefined)	.	.	-26	3	.	.
Cc1nc2sccc2c(=O)n1N	2	.	-7	-2	-2	1
O=C1/C(=C/c2cccc([N+](=O)[O-])c2)CSc2ccc(Cl)cc21	0	-9	16	-7	4	13
